Experiment [1] in a line: Growth inhibition of H292 cells by SRB assay in presence of dipyridamole. Type of experiment: functional, cell-based. The note with it: Homo sapiens, NCI-H292. A digest of the protocol:
(§1)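 SRB growth assay run with the nucleoside transport inhibitor dipyridamole at 1 µM final. Cells were seeded at 5000/well and exposed to a range of drug concentrations for 72 h at 37 °C, 5% CO2. Media: DMEM for A2780 and the dCK-deficient AG6000; RPMI for A549, H292 and H460; each with 10% FCS and 20 mM HEPES. Relative growth was calculated against ODzero and untreated controls.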

For experiment [2], the system named is NCI-H460. As to the kind of experiment: Growth inhibition of H460 cells by SRB assay. Type of experiment: functional, cell-based. The note with it: Homo sapiens. A digest of the protocol: (§2)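 Cells seeded at 5000/well and exposed to a range of drug concentrations for 72 h at 37 °C, 5% CO2, then read by SRB. A2780 and its dCK-deficient variant AG6000 were grown in DMEM; A549, H292 and H460 in RPMI; both media had 10% FCS and 20 mM HEPES. OD was read at 540 or 492 nm. Relative growth = (ODtreated − ODzero)/(ODcontrol − ODzero) × 100%, with ODzero taken at drug addition.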

Experiment [3] has as its system A549. As to the kind of experiment: Growth inhibition of A549 cells by SRB assay. The class given is functional, cell-based. The note with it: Homo sapiens. A digest of the protocol: as §2
The subject of experiment [4] is SW1573. As to the kind of experiment: Growth inhibition of SW1573 cells by SRB assay in presence of dipyridamole. Type of experiment: functional, cell-based. The note with it: Homo sapiens. The method, boiled down: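 SW1573 cells cultured in DMEM, 10% FCS, 20 mM HEPES, 37 °C, 5% CO2. Plated at 5000 cells/well and given graded drug concentrations with the nucleoside transport inhibitor dipyridamole at 1 µM final, for 72 h. SRB read-out at OD 540 or 492 nm. Growth is expressed relative to time-zero and untreated wells.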
For orientation: The SRB assay estimates cell density from bound dye.

The test system of experiment [5] is CCRF-CEM. The experiment is described as follows: Growth inhibition of dCK deficient CEM cells by MTT assay. The note with it: Homo sapiens. (Formazan colour is commonly taken as a measure of viable cells.)
Experiment [6] relates to A2780. As to the kind of experiment: Growth inhibition of A2780 cells by SRB assay in presence of dipyridamole. The class given is functional, cell-based. The note with it: Homo sapiens. A digest of the protocol: as §1
A short description of experiment [7]: Growth inhibition of AG6000 cells by SRB assay. Type of experiment: functional, cell-based. The settings on record: Homo sapiens. The method, boiled down: as §2
For experiment [8], the system named is CCRF-CEM. The experiment is described as follows: Growth inhibition of CEM cells by MTT assay in presence of dipyridamole. The note with it: Homo sapiens.
The test system of experiment [9] is NCI-H460. The experiment is described as follows: Growth inhibition of H460 cells by SRB assay in presence of dipyridamole. The note with it: Homo sapiens. The class given is functional, cell-based. The method, boiled down:
as §1

For experiment [10], the system named is CCRF-CEM. As to the kind of experiment: Growth inhibition of CEM cells by MTT assay. The note with it: Homo sapiens.
A short description of experiment [11]: Growth inhibition of AG6000 cells by SRB assay in presence of dipyridamole. The class given is functional, cell-based. The settings on record: Homo sapiens. The method, boiled down: as §1
Experiment [12] has as its system SW1573. As to the kind of experiment: Growth inhibition of SW1573 cells by SRB assay. The class given is functional, cell-based. The note with it: Homo sapiens. A digest of the protocol: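 SW1573 NSCLC cells grown in DMEM with 10% FCS and 20 mM HEPES at 37 °C, 5% CO2. Seeded at 5000 cells/well and exposed to a range of drug concentrations for 72 h, then SRB assay. OD read at 540 or 492 nm. Relative growth = (ODtreated − ODzero)/(ODcontrol − ODzero) × 100%, with ODzero taken at drug addition.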

In experiment [13] the test system is A549. The experiment is described as follows: Growth inhibition of A549 cells by SRB assay in presence of dipyridamole. The settings on record: Homo sapiens. Type of experiment: functional, cell-based. The method, boiled down:
as §1

Experiment [14] concerns CCRF-CEM. The experiment is described as follows: Growth inhibition of dCK deficient CEM cells by MTT assay in presence of dipyridamole. The note with it: Homo sapiens.
A short description of experiment [15]: Growth inhibition of H292 cells by SRB assay. Type of experiment: functional, cell-based. The settings on record: Homo sapiens, NCI-H292. A digest of the protocol:
as §2

Experiment [16] relates to A2780. The experiment is described as follows: Growth inhibition of A2780 cells by SRB assay. Type of experiment: functional, cell-based. The note with it: Homo sapiens. The method, boiled down:
as §2

The IC50 is the concentration that gives 50% inhibition. In the case of `Nc1ccn([C@@H]2O[C@H](CO)[C@@H](O)C2(F)F)c(=O)n1` [GEMCITABINE], the IC50 was determined as 210 nM in experiment [1]; 10 nM in the experiment with NCI-H460 [2]; 14 nM in the experiment with A549 [3]; 275 nM with SW1573 [4]; 50000 nM with CCRF-CEM [5]; 15 nM in the experiment with A2780 [6]. In addition, the IC50 turned out to be 20000 nM in experiment [7]; 1000 nM in the experiment with CCRF-CEM [8]; 103 nM in the experiment on NCI-H460 [9]; 130 nM with CCRF-CEM [10]; 20000 nM in experiment [11]; 16 nM in the experiment with SW1573 [12]. For the same compound, the IC50 came to 225 nM with A549 [13], 100000 nM in the experiment on CCRF-CEM [14], 13 nM in [15] and 1.5 nM with A2780 [16].

The record behind these values is ChEMBL document CHEMBL1146216, “Synthesis and biological activity of a gemcitabine phosphoramidate prodrug” (J Med Chem, 2007).
